Screening data deposited in PubChem BioAssay by several laboratories.
PGE2 EP2 inh: EP2 receptor (human) inhibition. 260,000 compounds, 0.52% hits. C6 glioma cells expressing human EP2, cAMP TR-FRET; cells stimulated with saturating PGE2. P43116. inhibition, % at 25 µM;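 active means percent inhibition above 40 after rounding to a whole number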;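 further: rat C6 glioma host cells with rolipram phosphodiesterase inhibitor present; the protocol text gives 20 µM as final concentration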
Target sequence (P43116 whole entry, looked up): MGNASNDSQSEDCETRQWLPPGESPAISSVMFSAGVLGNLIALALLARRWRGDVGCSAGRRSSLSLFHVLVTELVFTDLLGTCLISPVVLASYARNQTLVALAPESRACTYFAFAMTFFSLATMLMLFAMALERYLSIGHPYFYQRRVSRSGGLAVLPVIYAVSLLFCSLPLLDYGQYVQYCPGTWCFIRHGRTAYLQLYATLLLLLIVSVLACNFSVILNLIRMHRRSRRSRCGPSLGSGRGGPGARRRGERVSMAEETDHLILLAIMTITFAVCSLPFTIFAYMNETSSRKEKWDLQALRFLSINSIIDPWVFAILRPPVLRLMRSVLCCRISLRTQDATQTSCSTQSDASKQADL
EP2 modulator: modulates human prostaglandin E2 receptor EP2 signaling | P43116 | EP2-expressing cells, cAMP HTRF FRET, PGE2 co-stimulation | induction, % at 25 µM | 260,000 compounds, 0.83% hits;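 active means compounds whose cAMP rise, as percent of the full-agonist control response, exceeds 60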;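 further: rat C6 glioma line stably carrying human EP2 under a CMV promoter; the protocol text gives 20 µM as final concentration; 100% = response of wells given 1 µM PGE2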
HKDC1 inh: inhibitors of human hexokinase HKDC1; recombinant HKDC1, G6PDH/diaphorase resazurin coupled fluorescence; Q2TB90; 340,000 compounds, 0.16% hits; inhibition, % at 20 µM;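 active means inhibition above about 35% when tested at 20 µM, limit read from the data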;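 further: plate controls were DMSO wells with enzyme for no effect and DMSO wells lacking enzyme for full effect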
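System: Recombinant HKDC1 hexokinase | Amount: HKDC1 at 5 µg/mL | Reagent: Glucose with 1 mM ATP | Doses: Single 20 µM dose | Incubation: Reaction time 90 min, room temperature, protected from light | Signal: Coupled resazurin fluorescence, excitation 525 nm, emission 613 nm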
Tb hexokinase: blocks Trypanosoma brucei hexokinase 1 activity; recombinant TbHK1, G6PDH-coupled NADH A340; inhibition, % at 10 µM; 220,000 compounds, 0.11% hits;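 active means inhibition of 50% or more in the single-dose primary screen; inactive means inhibition below 50%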
PHOSPHO1 block: PHOSPHO1 (human) inhibition | Q8TCT1 | recombinant PHOSPHO1, absorbance phosphatase assay | inhibition, % at 13.3 µM | 290,000 compounds, 1.1% hits; in the data active means inhibition above about 60%
Target sequence (Q8TCT1 whole entry, looked up): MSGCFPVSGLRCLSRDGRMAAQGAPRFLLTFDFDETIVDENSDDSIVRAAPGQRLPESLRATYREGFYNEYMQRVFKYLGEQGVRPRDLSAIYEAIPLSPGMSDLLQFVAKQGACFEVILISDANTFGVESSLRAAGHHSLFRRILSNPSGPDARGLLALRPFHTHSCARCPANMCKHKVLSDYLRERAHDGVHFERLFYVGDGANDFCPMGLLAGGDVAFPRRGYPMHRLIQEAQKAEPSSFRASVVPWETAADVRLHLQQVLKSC
PfG6PD inh: PfG6PD (Plasmodium falciparum) enzyme inhibition. AID 504690. 350,000 compounds, 0.78% hits. PfGluPho enzyme, NADPH resazurin-diaphorase fluorescence. inhibition, % at 20 µM;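 active means inhibition reaching at least a set limit at 20 µM in the primary screen, cut at about 59% in these data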;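 further: 0% = DMSO wells with substrate and 100% = DMSO wells lacking glucose-6-phosphate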
An asterisk follows results filed as active; x = not tested or not shown. A selection: hits, their analogues and other compounds. The true share with any hit is near 2.5%.

SMILES	PGE2 EP2 inh	EP2 modulator	HKDC1 inh	Tb hexokinase	PHOSPHO1 block	PfG6PD inh
CN(C)c1ccc2c(c1)N=C(c1ccco1)OP2(=S)N1CCOCC1 (stereo not given)	7.7	3.2	-2.2	1.8	89.7*	51.7
O=C(O)CC1OCC=C2CN3CCC45c6ccccc6NC4C1C2CC35 (stereo not given)	8.4	27.1	-5.1	-0.9	34.0	-14.3
Cc1cc(C=C2C(=O)N(C)C(=S)N(C)C2=O)c(C)n1C1CCCCC1	37.3	13.8	8.0	-8.4	64.7*	19.2
CCOC(=O)C1=C(C)OC(N)=C(C#N)C12C(=O)N(Cc1ccccc1)c1ccccc12 (stereo not given)	6.0	45.5	x	x	x	x
COC(=O)c1c(C)ccc2c(O)c3c(cc12)C(=O)c1c2c(cc(O)c1C3=O)[C@@]1(C)O[C@@](C)(O2)[C@@H](O)[C@H](N(C)C)[C@H]1O	42.4*	12.2	x	x	x	x
O=C(O)c1ccc([N+](=O)[O-])c([N+](=O)[O-])c1	x	x	1.0	x	x	1.3
CCc1nc2ccccc2c(=O)n1-c1ccccc1[N+](=O)[O-]	49.0*	5.6	-6.7	-1.9	7.0	-8.7
CN1CC[C@@]2(C)c3cc(O)ccc3N(C)C2O1 (stereo not given in full)	8.7	x	16.4	x	x	64.4*
CC(=O)O[C@H]1[C@@H]2[C@@H](OC(=O)Cc3ccccc3)[C@@H](C)C[C@]2(OC(C)=O)C(=O)/C(C)=C/[C@H]2[C@H](CC[C@@]13CO3)C2(C)C	6.6	22.0	x	x	x	x
COc1cc2c(cc1/C=C/[N+](=O)[O-])OCO2	102.6*	-122.3	2.4	6.5	-10.1	19.1
Cc1nn(CCC#N)c2c1P(=S)(N1CCCC1)OC(c1ccc(F)cc1)=N2 (stereo not given)	5.2	42.3	-11.3	-9.9	102.9*	65.4*
CC(C)C[C@H]1C(=O)N2CCC[C@H]2[C@]2(O)O[C@](NC(=O)[C@@H]3C=C4c5cccc6[nH]cc(c56)C[C@H]4N(C)C3)(C(C)C)C(=O)N12	x	x	9.9	x	x	50.5
CCn1ncc(CN2C3CCC2CC(O)(c2ccccc2F)C3)c1C (stereo not given)	8.8	-21.6	x	x	x	x
Cc1nc2ccc(NC(=O)CN3CC=C(c4ccc(C)o4)CC3)cc2[nH]1	x	-95.7	x	x	x	x
CCCC/C(C)=C/[C@@H](NP(=O)(c1ccccc1)c1ccccc1)c1ccccc1	7.7	63.7*	1.8	6.3	-6.3	11.4
Nc1nc2c(c(=S)[nH]1)[n]([Hg][c]1cc([N+](=O)[O-])ccc1O)c[n+]2[C@H]1O[C@H](CO)[C@@H](O)[C@@H]1O	60.0*	12.5	x	x	x	x
COc1ccc2c(c[n+](C)c3c4cc5c(cc4ccc23)OCO5)c1OC	117.8*	-26.4	x	x	x	x
Cn1ccnc1C1(O)CC2CCC(C1)N2CC(=O)Nc1ccc(N2CCOCC2)cc1 (stereo not given)	x	-2.6	x	x	x	x
C=CCN1C(=O)CN=C(c2ccc(F)cc2)c2c1sc1c2CCCC1	3.3	65.0*	x	x	x	x
c1ccc(-c2[nH]c[n+](CC3CO3)c2-c2ccccc2)cc1 (stereo not given)	22.8	17.0	x	68.7*	13.3	x
CN1C[C@@H](C(=O)N[C@@]2(C)O[C@@]3(O)[C@H]4CCCN4C(=O)[C@@H](Cc4ccccc4)N3C2=O)C=C2c3cccc4[nH]cc(c34)C[C@@H]21	65.8*	3.3	x	x	x	x
CC(C)(C)c1ccc(C(=O)C2CCCN(C3CCC3)C2)cc1 (stereo not given)	8.0	9.6	-3.9	4.0	60.1*	8.1
C[C@H]1CC[C@@H]2[C@@H](C)[C@H]3[C@H](C[C@H]4[C@@H]5CC=C6C[C@@H](O[C@@H]7O[C@H](CO)[C@H](O)[C@H](O[C@@H]8O[C@H](CO)[C@@H](O)[C@H](O)[C@H]8O)[C@H]7O[C@@H]7O[C@@H](C)[C@H](O)[C@@H](O)[C@H]7O)CC[C@]6(C)[C@H]5CC[C@]34C)N2C1	87.5*	-71.8	4.3	-14.0	-11.6	-3.7
CC(=O)Oc1c2c(c(CC=C(C)C)c3c1C(=O)C1=C[C@@H]4CC5C(C)(C)OC(C/C=C(\C)C(=O)O)(C4=O)[C@@]15O3)OC(C)(CCC=C(C)C)C=C2 (stereo not given in full)	27.1	6.8	x	x	x	x
CC12CN3CC(C)(CN(C1)C3c1cccnc1)C2 (stereo not given)	4.5	-3.3	x	x	x	x
SMILES	PGE2 EP2 inh	EP2 modulator	HKDC1 inh	Tb hexokinase	PHOSPHO1 block	PfG6PD inh
Cc1[nH]c2ccc(F)cc2c1CC(=O)N(CCN(C)C)Cc1ccccc1F	4.8	-81.3	x	x	x	x
C=CCc1cc(CN2C3CCC2CC(O)(c2ccc(OC)cc2)C3)cc(OC)c1OC (stereo not given)	9.0	-29.3	x	x	x	x
CC(=O)OC1CC(OC2C(O)CC(OC3C(O)CC(OC4CCC5(C)C(CCC6C5CC(O)C5(C)C(C7=CC(=O)OC7)CCC65O)C4)OC3C)OC2C)OC(C)C1OC1OC(CO)C(O)C(O)C1O (stereo not given)	x	x	-5.5	x	x	-3.0
C#CCOc1ccccc1CN1C2CCC1CC(O)(c1ccccc1F)C2 (stereo not given)	5.7	-34.6	x	x	x	x
C#CCOc1ccc(CN2C3CCC2CC(O)(c2ccc(OC)cc2)C3)cc1OC (stereo not given)	5.8	-24.0	x	x	x	x
CCC(CC)N1CCN(C(=O)COc2ccc(OC)cc2)CC1	6.4	5.4	x	x	x	x
CCN(CC)C(=O)c1ccc(NC(=O)c2cccc(C(F)(F)F)c2)cc1	6.1	-14.1	-2.7	-4.1	16.3	-14.3
COc1ccc(CN2CCN(C(=O)COc3ccc(C)cc3)CC2)c(OC)c1	9.1	-108.4	x	x	x	x
O=C(CN1C(=O)CN=C(c2ccccc2Cl)c2c1sc1c2CCCC1)N1CCOCC1	4.2	-24.8	x	x	x	x
CO[C@@H]([CH2][Hg][n]1cnc2c1c(=O)n(C)c(=O)n2C)CN1C(=O)c2ccccc2S1(=O)=O	49.0*	29.9	x	x	x	x
COc1ccc(/C=C2\C(=O)C3CCN2CC3)cc1OC	13.5	-20.8	x	x	x	x
Nc1ccc(S(=O)(=O)c2ccc(NCN3C(=O)NC(=O)C(=O)C3=O)cc2)cc1	43.6*	14.4	x	x	x	x
CCCn1c(C(=O)c2ccc(OC)c(OC)c2)nc2ccccc21	14.7	33.8	x	x	x	x
C[C@@H]1CC[C@@]2(OC1)OC1C(O)C3C4CC[C@H]5C[C@H](O[C@@H]6O[C@H](CO)[C@H](O[C@@H]7O[C@H](CO)[C@@H](O)[C@H](O[C@@H]8OC[C@@H](O)[C@H](O)[C@H]8O)[C@H]7O[C@@H]7O[C@H](CO)[C@H](O)[C@H](O[C@@H]8O[C@H](CO)[C@@H](O)[C@H](O)[C@H]8O)[C@H]7O)[C@H](O)[C@H]6O)[C@H](O)C[C@]5(C)C4CC[C@]3(C)C1[C@@H]2C (stereo not given in full)	116.5*	-37.8	x	x	x	x
O=C(c1ccncc1)N1CCN(C2C3CC4CC(C3)CC2C4)CC1 (stereo not given)	4.4	-0.8	x	x	x	x
Cn1ccnc1C1(O)CC2CCC(C1)N2CC(=O)Nc1ccc(N2CCCCC2)cc1 (stereo not given)	x	-42.2	x	x	x	x
CC1(C)C[C@H]2C=C(C=O)[C@]3(C=O)C[C@]3(C)[C@H]2C1	88.3*	-34.4	4.7	-1.4	-6.8	21.2
O=C1CC2(CCNCC2)Oc2ccc(F)cc21	5.8	-46.2	x	x	x	x
CC1(C)N=C(N)N=C(N)N1c1cccc(C(=O)Nc2ccc(S(=O)(=O)F)cc2)c1	52.1*	11.8	x	x	x	x
CN1/C(=C\C=C\C2=[N+](C)c3ccc4ccccc4c3C2(C)C)C(C)(C)c2ccccc21	114.4*	-45.7	x	32.2	25.4	x
